This passage reports LD50, ILS and Survivors results from ChEMBL document CHEMBL1122917, “Vinblastin-23-oyl amino acid derivatives: chemistry, physicochemical data, toxicity, and antitumor activities against P388 and L1210 leukemias” (J Med Chem, 1985).

A short description of data set [1]: Acute iv toxicity against Swiss strain of 40 mice after 4 doses of injection. The conditions noted are these: mouse, in vivo. It is filed as organism-based. In a few lines:
(§1)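 Acute toxicity in Swiss, CD1 or NMRI mice. Drugs given iv as sulfate salts. LD50 taken at day 14 from several dose levels, with 40–[…] mice per drug and strain.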

A short description of data set [2]: Acute iv toxicity against NMRI strain of 100 mice after 7 doses of injection. It is filed as organism-based. The conditions noted are these: mouse, in vivo. An outline of the steps:
as §1

Data set [3] has as its system Mus musculus. Description: Percent increase in life span at dose 6 mg/kg/day in 10 mice implanted with P388 leukemia cell line. Format: functional. An outline of the steps:
(§2)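 Female DBA2 mice inoculated iv on day 0 with 10^4 P388 cells; single iv treatment on day 1 with drug as sulfate salt in physiological saline. Survival followed; %ILS from all deaths and survivors as (T/C × 100) − 100, maximal MST 30 days; survivors counted on days 30 and 60. Most experiments confirmed three times.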

The subject of data set [4] is Mus musculus. Description: Percent increase in life span of DBA2 mice after inoculation with L1210 leukemia intravenously at a dose of 4 mg/kg per day. The settings on record: route intravenous. It is filed as functional. In a few lines: (§3)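 Female DBA2 mice inoculated iv on day 0 with 10^4 L1210 cells; drugs given iv as sulfate salts in physiological saline, mostly once on day 1. %ILS from all deaths and survivors as (T/C × 100) − 100; survivors scored on days 30 and 60.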

The subject of data set [5] is Mus musculus. Description: Percent increase in life span of DBA2 mice after inoculation with L1210 leukemia intravenously at a dose of 5 mg/kg per day. Format: functional. The settings on record: Mus musculus, L1210, iv. In a few lines: as §3
Data set [6] deals with Mus musculus. The data set is described as follows: Percent increase in life span of DBA2 mice after inoculation with L1210 leukemia intravenously at a dose of 6 mg/kg per day. It is filed as functional. The conditions noted are these: route intravenous. An outline of the steps:
as §3

Data set [7] relates to Mus musculus. The data set is described as follows: Percent increase in life span of DBA2 mice after inoculation with L1210 leukemia intravenously at a dose of 7 mg/kg per day. Format: functional. The settings on record: route intravenous. In a few lines: as §3
In data set [8] the test system is Mus musculus. The data set is described as follows: Number of survivors on 60th day at dose 6 mg/kg/day in 10 mice implanted with P388 leukemia cell line; 0/10. It is filed as functional.
For data set [9], the system named is Mus musculus. The data set is described as follows: Percent increase in life span at dose 7 mg/kg/day in 10 mice implanted with P388 leukemia cell line. It is filed as functional. An outline of the steps: as §2
Data set [10] relates to Mus musculus. The data set is described as follows: Percent increase in life span at dose 8 mg/kg/day in 10 mice implanted with P388 leukemia cell line. It is filed as functional. In a few lines: as §2
In data set [11] the test system is Mus musculus. Description: Number of survivors of DBA2 mice on 30th day after inoculation with L1210 leukemia cell line intravenously at a dose of 4 mg/kg/day; 0/10. Format: functional. The settings on record: route intravenous.
The test system of data set [12] is Mus musculus. The data set is described as follows: Number of survivors of DBA2 mice on 30th day after inoculation with L1210 leukemia cell line intravenously at a dose of 5 mg/kg/day; 0/10. Format: functional. The conditions noted are these: route intravenous.
For data set [13], the system named is Mus musculus. Description: Number of survivors of DBA2 mice on 30th day after inoculation with L1210 leukemia cell line intravenously at a dose of 7 mg/kg/day; 0/10. It is filed as functional. The conditions noted are these: route intravenous.
Data set [14] deals with Mus musculus. The data set is described as follows: Number of survivors of DBA2 mice on 30th day after inoculation with L1210 leukemia cell line intravenously at a dose of 9 mg/kg/day; 0/10. Format: functional. The conditions noted are these: route intravenous.
Data set [15] deals with Mus musculus. Description: Percent increase in life span at dose 4 mg/kg/day in 10 mice implanted with P388 leukemia cell line. The conditions noted are these: Mus musculus, P388. Format: functional. In a few lines:
as §2

The subject of data set [16] is Mus musculus. The data set is described as follows: Percent increase in life span at dose 5 mg/kg/day in 10 mice implanted with P388 leukemia cell line. Format: functional. An outline of the steps: as §2
The subject of data set [17] is Mus musculus. The data set is described as follows: Number of survivors on 60th day at dose 8 mg/kg/day in 10 mice implanted with P388 leukemia cell line; 0/10. It is filed as functional. An outline of the steps: as §2
The subject of data set [18] is Mus musculus. The data set is described as follows: Number of survivors on 30th day at dose 4 mg/kg/day in 10 mice implanted with P388 leukemia cell line; 0/10. Format: functional.
In data set [19] the test system is Mus musculus. Description: Number of survivors on 60th day at dose 7 mg/kg/day in 10 mice implanted with P388 leukemia cell line; 0/10. Format: functional. In a few lines:
as §2

Data set [20] concerns Mus musculus. Description: Number of survivors of DBA2 mice on 60th day after inoculation with L1210 leukemia cell line intravenously at a dose of 4 mg/kg/day; 0/10. It is filed as functional. The conditions noted are these: route intravenous.
In data set [21] the test system is Mus musculus. Description: Number of survivors of DBA2 mice on 60th day after inoculation with L1210 leukemia cell line intravenously at a dose of 5 mg/kg/day; 0/10. Format: functional. The settings on record: route intravenous.
The subject of data set [22] is Mus musculus. Description: Number of survivors of DBA2 mice on 60th day after inoculation with L1210 leukemia cell line intravenously at a dose of 6 mg/kg/day; 0/10. Format: functional. The settings on record: route intravenous.
The subject of data set [23] is Mus musculus. Description: Number of survivors of DBA2 mice on 60th day after inoculation with L1210 leukemia cell line intravenously at a dose of 7 mg/kg/day; 0/10. It is filed as functional. The settings on record: route intravenous.

Each structure is given as a SMILES string. Some results are limits rather than exact numbers.

Regarding `CCOC(=O)[C@H](Cc1c[nH]c2ccccc12)NC(=O)[C@@]1(O)[C@H](O)[C@]2(CC)C=CCN3CC[C@@]4(c5cc([C@@]6(C(=O)OC)C[C@H]7C[N@](CCc8c6[nH]c6ccccc86)C[C@](O)(CC)C7)c(OC)cc5N(C)[C@@]14C)[C@@H]32`, the LD50 in data set [1] came out at 94 mg/kg; in [2], 269 mg/kg.

Regarding `CCOC(=O)[C@@H](NC(=O)[C@@]1(O)[C@H](O)[C@]2(CC)C=CCN3CC[C@@]4(c5cc([C@@]6(C(=O)OC)C[C@H]7C[N@](CCc8c6[nH]c6ccccc86)C[C@](O)(CC)C7)c(OC)cc5N(C)[C@@]14C)[C@@H]32)[C@@H](C)CC`, the ILS at 6 mg/kg/day in the data set with Mus musculus [3] was 73.5%; with Mus musculus [6] it was 41.3%. Also, the ILS at 4 mg/kg/day worked out at 20% in the data set on Mus musculus [4] and 60% with Mus musculus [15]. Besides, the ILS at 5 mg/kg/day was determined as 36% in the data set with Mus musculus [5] and 60.4% in the data set with Mus musculus [16]. The figures for the ILS at 7 mg/kg/day with Mus musculus [7] and in the data set on Mus musculus [9] were 27% and 56%, respectively. Besides, the Survivors in the data set on Mus musculus [8], in the data set on Mus musculus [11], in the data set with Mus musculus [12], in the data set with Mus musculus [13], in the data set with Mus musculus [14] and in the data set with Mus musculus [17] was 0 throughout. For the same molecule, the Survivors in the data set with Mus musculus [18], in the data set with Mus musculus [19], in the data set on Mus musculus [20], in the data set on Mus musculus [21], with Mus musculus [22] and with Mus musculus [23] was 0 each time. The ILS at 8 mg/kg/day in the data set on Mus musculus [10] is greater than 183%.
